We go through 2 compounds from article PMC6503206 (International Journal of Nanomedicine, 2019).

Values after ≈ are worked out from the molar mass of the structure shown.

For series [1] the following is noted: cited from earlier work.
The nature of series [2]: Solubility of celecoxib in oils and cosurfactants. Type of series: physicochemical. The conditions noted are these: thermodynamic from solid. Put shortly:
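Excess solid test compound was stirred magnetically in 2 mL of each neat oil or cosurfactant at room temperature for 24 hrs, then centrifuged at 10,000 rpm for 10 mins. The supernatant was passed through a 0.45 µm membrane, diluted with methanol, and quantified by HPLC on a 5 µm C18 reversed-phase column (4.6×250 mm).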

For series [3] the following is noted: cited from earlier work. This is another data set of the same source.

On to `CCN(CC)c1ccc2nc3c4ccccc4c(=O)cc-3oc2c1` [Nile red], for which, in series [1], the log partition coefficient was 5.0.
A word on the solubility: it is the concentration that dissolves in the medium under given conditions. With `Cc1ccc(-c2cc(C(F)(F)F)nn2-c2ccc(S(N)(=O)=O)cc2)cc1` [celecoxib, Celecoxib], the solubility at 24 h is 433 ± 31.7 mg/mL (≈ 1140 mM) in series [2] (PEG 400, organic solvent or mixture); 79.2 ± 10.2 mg/mL (≈ 208 mM) in series [2] (ethanol, organic solvent or mixture); 3.25 ± 0.16 mg/mL (≈ 8.52 mM) in series [2] (fish oil, oil or lipid); 0.42 ± 0.01 mg/mL (≈ 1.1 mM) in series [2] (glycerine, organic solvent or mixture); 11.6 ± 3.08 mg/mL (≈ 30.5 mM) in series [2] (medium-chain triglycerides (MCT oil), oil or lipid); 0.73 ± 0.06 mg/mL (≈ 1.91 mM) in series [2] (oleic acid, oil or lipid). The solubility at 24 h in series [2] (propylene glycol (PG), organic solvent or mixture) was 24.2 ± 0.99 mg/mL (≈ 63.6 mM). For the same compound, the solubility in water in series [3] is 0.00255 to 0.00457 mg/mL.
